Measurements reported in ChEMBL document CHEMBL1122917, “Vinblastin-23-oyl amino acid derivatives: chemistry, physicochemical data, toxicity, and antitumor activities against P388 and L1210 leukemias” (J Med Chem, 1985).

How the values were obtained:
Format in all cases: functional
[1] = tested on: Mus musculus; experiment: Number of survivors on 30th day at dose 8 mg/kg/day in 9 mice implanted with P388 leukemia cell line; 0 /9
[2] = tested on: Mus musculus; experiment: Number of survivors on 30th day at dose 11 mg/kg/day in 10 mice implanted with P388 leukemia cell line; 0/10
[3] = tested on: Mus musculus; experiment: Number of survivors on 60th day at dose 7 mg/kg/day in 9 mice implanted with P388 leukemia cell line;0/9
[4] = tested on: Mus musculus; experiment: Percent increase in life span at dose 4 mg/kg/day in 7 mice implanted with P388 leukemia cell line for 1,8,15 scheduled day from Exp-2
[5] = tested on: Mus musculus; experiment: Number of survivors on 30th day at dose 4 mg/kg/day in 10 mice implanted with P388 leukemia cell line;5/10
[6] = tested on: Mus musculus; experiment: Number of survivors on 60th day at dose 10 mg/kg/day in 10 mice implanted with P388 leukemia cell line; 0/10
[7] = tested on: Mus musculus; experiment: Percent increase in life span of DBA2 mice after inoculation with L1210 leukemia intravenously at a dose of 0.5 mg/kg per day; conditions: route intravenous
[8] = tested on: Mus musculus; experiment: Percent increase in life span of DBA2 mice after inoculation with L1210 leukemia intravenously at a dose of 1.5 mg/kg per day; conditions: route intravenous
[9] = tested on: Mus musculus; experiment: Number of survivors on 60th day at dose 1 mg/kg/day in 10 mice implanted with P388 leukemia cell line; 0/10
[10] = tested on: Mus musculus; experiment: Number of survivors of DBA2 mice on 60th day after inoculation with L1210 leukemia cell line intravenously at a dose of 0.5 mg/kg/day; 0/10; conditions: route intravenous
[11] = tested on: Mus musculus; experiment: Number of survivors of DBA2 mice on 30th day after inoculation with L1210 leukemia cell line intravenously at a dose of 1.5 mg/kg/day; 0/10; conditions: route intravenous
[12] = tested on: Mus musculus; experiment: Number of survivors of DBA2 mice on 30th day after inoculation with L1210 leukemia cell line intravenously at a dose of 0.5 mg/kg/day; 0/10; conditions: route intravenous
[13] = tested on: Mus musculus; experiment: Number of survivors of DBA2 mice on 30th day after inoculation with L1210 leukemia cell line intravenously at a dose of 4.5 mg/kg/day; 0/10; conditions: route intravenous
[14] = tested on: Mus musculus; experiment: Number of survivors of DBA2 mice on 60th day after inoculation with L1210 leukemia cell line intravenously at a dose of 2 mg/kg/day; 0/10; conditions: route intravenous
[15] = tested on: Mus musculus; experiment: Number of survivors of DBA2 mice on 30th day after inoculation with L1210 leukemia cell line intravenously at a dose of 2.5 mg/kg/day; 0/10; conditions: route intravenous
[16] = tested on: Mus musculus; experiment: Percent increase in life span at dose 8 mg/kg/day in 7 mice implanted with P388 leukemia cell line for 1,8,15 schedule days from Exp-1
[17] = tested on: Mus musculus; experiment: Number of survivors on 60th day at dose 8 mg/kg/day in 7 mice implanted with P388 leukemia cell line for 1,8.15 scheduled days from Exp-2; 0/10
[18] = tested on: Mus musculus; experiment: Number of survivors on 60th day at dose 6 mg/kg/day in 9 mice implanted with P388 leukemia cell line; 0/10
[19] = tested on: Mus musculus; experiment: Percent increase in life span at dose 8 mg/kg/day in 7 mice implanted with P388 leukemia cell line for 1,8,15 schedule days from Exp-2
[20] = tested on: Mus musculus; experiment: Number of survivors on 30th day at dose 5 mg/kg/day in 9 mice implanted with P388 leukemia cell line; 1/9
[21] = tested on: Mus musculus; experiment: Number of survivors on 30th day at dose 3 mg/kg/day in 10 mice implanted with P388 leukemia cell line; 0/9
[22] = tested on: Mus musculus; experiment: Percent increase in life span at dose 2 mg/kg/day in 10 mice implanted with P388 leukemia cell line for 1st scheduled day
[23] = tested on: Mus musculus; experiment: Percent increase in life span at dose 2.5 mg/kg/day in 10 mice implanted with P388 leukemia cell line for 1st scheduled day
[24] = tested on: Mus musculus; experiment: Number of survivors on 30th day at dose 7 mg/kg/day in 10 mice implanted with P388 leukemia cell line; 0/10
[25] = tested on: Mus musculus; experiment: Number of survivors of DBA2 mice on 30th day after inoculation with L1210 leukemia cell line intravenously at a dose of 3 mg/kg/day; 0/11; conditions: route intravenous
[26] = tested on: Mus musculus; experiment: Percent increase in life span at dose 2.5 mg/kg/day in 10 mice implanted with P388 leukemia cell line
[27] = tested on: Mus musculus; experiment: Number of survivors on 60th day at dose 55 mg/kg/day in 10 mice implanted with P388 leukemia cell line; 1/10
[28] = tested on: Mus musculus; experiment: Percent increase in life span of DBA2 mice after inoculation with L1210 leukemia intravenously at a dose of 70 mg/kg per day; conditions: route intravenous
Summary of the method: (§1)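 Female DBA2 mice inoculated iv on day 0 with 10^4 L1210 cells; drugs given iv as sulfate salts in physiological saline, mostly once on day 1. %ILS from all deaths and survivors as (T/C × 100) − 100; survivors scored on days 30 and 60.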

[29] = tested on: Mus musculus; experiment: Number of survivors on 30th day at dose 20 mg/kg/day in 10 mice implanted with P388 leukemia cell line; 0/10
[30] = tested on: Mus musculus; experiment: Number of survivors on 30th day at dose 55 mg/kg/day in 10 mice implanted with P388 leukemia cell line for 1st scheduled day; 1/10
[31] = tested on: Mus musculus; experiment: Number of survivors on 30th day at dose 65 mg/kg/day in 10 mice implanted with P388 leukemia cell line; 7/9
[32] = tested on: Mus musculus; experiment: Number of survivors on 60th day at dose 40 mg/kg/day in 10 mice implanted with P388 leukemia cell line; 4/10
[33] = tested on: Mus musculus; experiment: Number of survivors of DBA2 mice on 60th day after inoculation with L1210 leukemia cell line intravenously at a dose of 45 mg/kg/day; 0/10; conditions: route intravenous
[34] = tested on: Mus musculus; experiment: Percent increase in life span of DBA2 mice after inoculation with L1210 leukemia intravenously at a dose of 65 mg/kg per day; conditions: route intravenous; summary of the method: as §1
[35] = tested on: Mus musculus; experiment: Number of survivors of DBA2 mice on 60th day after inoculation with L1210 leukemia cell line intravenously at a dose of 65 mg/kg/day; 0/10; conditions: route intravenous
[36] = tested on: Mus musculus; experiment: Number of survivors of DBA2 mice on 60th day after inoculation with L1210 leukemia cell line intravenously at a dose of 60 mg/kg/day; 0/10; conditions: route intravenous
[37] = tested on: Mus musculus; experiment: Number of survivors on 60th day at dose 55 mg/kg/day in 10 mice implanted with P388 leukemia cell line for 1st scheduled day; 6/10
[38] = tested on: Mus musculus; experiment: Number of survivors on 60th day at dose 75 mg/kg/day in 7 mice implanted with P388 leukemia cell line for 1,8,15 scheduled days in Exp-1; 6/10
[39] = tested on: Mus musculus; experiment: Percent increase in life span of DBA2 mice after inoculation with L1210 leukemia intravenously at a dose of 55 mg/kg per day; conditions: route intravenous; summary of the method: as §1
[40] = tested on: Mus musculus; experiment: Number of survivors on 60th day at dose 58 mg/kg/day in 10 mice implanted with P388 leukemia cell line; 0/10
[41] = tested on: Mus musculus; experiment: Number of survivors of DBA2 mice on 60th day after inoculation with L1210 leukemia cell line intravenously at a dose of 55 mg/kg/day; 0/10; conditions: route intravenous

SMILES: CC[C@]1(O)C[C@@H]2CN(CCc3c([nH]c4ccccc34)[C@@](C(=O)OC)(c3cc4c(cc3OC)N(C)[C@H]3[C@@](O)(C(=O)OC)[C@H](OC(C)=O)[C@]5(CC)C=CCN6CC[C@]43[C@@H]65)C2)C1 [VINBLASTINE]
- Survivors [1]: 0
- Survivors [2]: 0
- Survivors [3]: 0
- ILS at 4 mg/kg/day [4]: 35%
- Survivors [5]: 5
- Survivors [6]: 0

SMILES: CC[C@]1(O)C[C@H]2CN(CCc3c([nH]c4ccccc34)[C@@](C(=O)OC)(c3cc4c(cc3OC)N(C=O)[C@H]3[C@@](O)(C(=O)OC)[C@H](OC(C)=O)[C@]5(CC)C=CCN6CC[C@]43[C@@H]65)C2)C1 [VINCRISTINE]
- ILS at 0.5 mg/kg/day [7]: 1%
- ILS at 1.5 mg/kg/day [8]: 12%
- Survivors [9]: 0
- Survivors [10]: 0
- Survivors [11]: 0
- Survivors [12]: 0
- Survivors [13]: 0
- Survivors [14]: 0
- Survivors [15]: 0

SMILES: CCOC(=O)[C@@H](NC(=O)[C@@]1(O)[C@H](O)[C@]2(CC)C=CCN3CC[C@@]4(c5cc([C@@]6(C(=O)OC)C[C@H]7C[N@](CCc8c6[nH]c6ccccc86)C[C@](O)(CC)C7)c(OC)cc5N(C)[C@@]14C)[C@@H]32)[C@@H](C)CC
- ILS at 8 mg/kg/day [16]: 119%
- Survivors [17]: 0
- Survivors [18]: 0
- ILS at 8 mg/kg/day [19]: > 482%
- Survivors [20]: 1

SMILES: CC[C@]1(O)C[C@@H]2CN(CCc3c([nH]c4ccccc34)[C@@](C(=O)OC)(c3cc4c(cc3OC)N(C)[C@H]3[C@@](O)(C(N)=O)[C@H](O)[C@]5(CC)C=CCN6CC[C@]43[C@@H]65)C2)C1 [VINDESINE]
- Survivors [21]: 0
- ILS at 2 mg/kg/day [22]: 28%
- ILS at 2.5 mg/kg/day [23]: 32%
- Survivors [24]: 0
- Survivors [25]: 0
- ILS at 2.5 mg/kg/day [26]: 19%

SMILES: CCOC(=O)[C@H](Cc1c[nH]c2ccccc12)NC(=O)[C@@]1(O)[C@H](O)[C@]2(CC)C=CCN3CC[C@@]4(c5cc([C@@]6(C(=O)OC)C[C@H]7C[N@](CCc8c6[nH]c6ccccc86)C[C@](O)(CC)C7)c(OC)cc5N(C)[C@@]14C)[C@@H]32
- Survivors [27]: 1
- ILS at 70 mg/kg/day [28]: 61.8%
- Survivors [29]: 0
- Survivors [30]: 1
- Survivors [31]: 7
- Survivors [32]: 4
- Survivors [33]: 0
- ILS at 65 mg/kg/day [34]: 71%
- Survivors [35]: 0
- Survivors [36]: 0
- Survivors [37]: 6
- Survivors [38]: 6
- ILS at 55 mg/kg/day [39]: 55.3%
- Survivors [40]: 0
- Survivors [41]: 0
